Measurements pooled from the literature.
Protocols differ between the studies behind these lines.
Target: Mitogen-activated protein kinase 1 (MAPK1, Homo sapiens, UniProt P28482)

`Cc1sc(C(=O)NC2COC2)cc1-n1cc(NC(=O)Nc2c(F)cccc2Cl)cn1` has a remaining activity of 90.8% (enzyme activity, inhibitor; 10 µM).
`Nc1nc(NC2CCCCC2)sc1C(=O)c1ccccc1` has a remaining activity of 16% (enzyme activity, inhibitor; 10 µM).
`CC1=C(C#N)C(c2ccc3c(c2)c(NC(=O)c2ccccc2C)nn3C)C(C#N)=C(C)N1` gave a remaining binding of 80% (cell-free assay, competition with immobilised ligand; 1 µM).
The remaining activity of `Nc1nc(Nc2ccccc2)sc1C(=O)c1c(F)cccc1F` is reported as 68% (enzyme activity, inhibitor; 10 µM).
For `Nc1ncnc2occ(-c3ccc(NC(=O)Nc4cc(C(F)(F)F)ccc4F)cc3)c12`, the remaining signal was 100% (cell-free assay, inhibitor; 20 µM).
`Cc1cnc(NC2CCOCC2)nc1-n1cnc(C(=O)NC(CN)c2cc(F)cc(Cl)c2)c1` (stereo not drawn) has a remaining activity of 2% (enzyme activity, inhibitor, radiometric; 1 µM).
With `O=C1Nc2ccc(Cl)cc2C1=Cc1cc(Cl)c(O)c(Cl)c1` the remaining signal was 84.3% (cell-free assay; 0.5 µM).
With `CCC(=O)N[C@H]1CC[C@@H](C(=O)N(C)c2ccc(-c3nc4ccccc4o3)cc2)C1` the remaining binding was 76% (cell-free assay, competition with immobilised ligand; 1 µM).
`COc1cc(Cl)c(C(=O)N[C@@H](CN[C@H]2CC[C@@H](N)CC2)Cc2ccc(C#N)cc2)cc1-c1ccc(CN[C@H](C)c2ccc(C)cc2)o1` has a remaining activity of 92% (enzyme activity, inhibitor; 1 µM).
`CNCc1ccccc1-c1csc([C@@H](C)Nc2nc(C)nc3cc(OC)c(OC)cc23)c1` has a remaining binding of 78% (cell-free assay, competition with immobilised ligand; 1 µM).
`CNc1cccc2cc(C(=O)Nc3ccc(C(=O)O)cc3)c(=O)[nH]c12` gave an inhibition of 1.3% (enzyme activity, inhibitor; 10 µM).
`O=C1Cc2c([nH]c3ccc(Br)cc23)-c2ccccc2N1` has a remaining signal of 90.5% (cell-free assay; 0.5 µM).
With `CO[C@@H](C)c1c(Nc2ccc([C@@H](N(C)C(=O)C3CCS(=O)(=O)CC3)C(F)(F)F)cc2)cnc2cc(Cl)nn12` the remaining binding was 100% (cell-free assay, competition with immobilised ligand; 1 µM).
`CCN(CC)CCNC(=O)c1c(C)[nH]c(/C=C2\C(=O)Nc3ccc(F)cc32)c1C` gave an inhibition of -6% (enzyme activity, inhibitor; 0.3 µM).
`Cc1cc(C)c(-n2ccn3nc(-c4cccnc4)cc23)cc1NC(=O)c1cc(C#N)cc(S(F)(F)(F)(F)F)c1` has a remaining binding of 88.1% (cell-free assay, competition with immobilised ligand; 0.1 µM).
For `CNC(=O)c1cc(Oc2ccc(NC(=O)Nc3ccc(Cl)c(C(F)(F)F)c3)cc2)ccn1`, the remaining signal was 101% (cell-free assay; 0.5 µM).
The inhibition of `CSc1nc(C)c(-c2ccnc(Nc3ccc(N4CCOCC4)cc3)c2)[nH]1` is reported as 5.3% (enzyme activity, inhibitor; 10 µM).
With `O=C(NCCCC1CCCCC1)c1ccc(CNC(=O)c2cnn(-c3ccccc3)c2C(F)(F)F)cc1` the remaining binding was 93% (cell-free assay, competition with immobilised ligand; 0.1 µM).
For `COc1cc2ncnc(Nc3ccc(Oc4ccccc4)c(C)c3C)c2cc1OC`, the inhibition was -2% (enzyme activity, inhibitor; 1 µM).
With `CC(C)c1ccc(NC(=O)c2cccs2)c(-c2nc3ccccc3[nH]c2=O)c1` the activity vs control was 110% (enzyme activity, inhibitor; 1 µM).
`Nc1[nH]nc2nnc(-c3c(-c4ccccc4)nn4ccccc34)cc12` gave a remaining signal of 87.2% (cell-free assay; 0.5 µM).
With `Cc1noc([C@H]2C[C@@H](c3ccc(C(F)(F)F)cc3)CN(C(=O)N3CCS(=O)(=O)C3)C2)n1` the remaining binding was 100% (cell-free assay, competition with immobilised ligand; 1 µM).
`COc1cccc(-c2cc(=O)c3ccccc3o2)c1N` gave a remaining signal of 97.1% (cell-free assay; 0.5 µM).
With `CN(C)C1CCN(CC#Cc2nn(C3CCCC3)c3nc(NCc4ccccc4)ncc23)C1` (stereo not drawn) the inhibition was 2% (enzyme activity, inhibitor, FRET; 10 µM).
`COc1cc2c(cc1OC)-c1[nH]nc(Nc3cccc(F)c3)c1C2` gave a remaining signal of 85.1% (cell-free assay; 0.5 µM).
For `Cc1cc(NC(=O)c2cccc3cc(-c4cccc5[nH]nc(N)c45)ccc23)ccc1F`, the activity vs control was 100% (enzyme activity, inhibitor; 0.1 µM).
`Cc1c(NC(=O)c2cc(C(N)=O)nc3cc(F)ccc23)c(C(F)(F)F)nn1Cc1ccc(C#N)cc1` has a remaining binding of 100% (cell-free assay, competition with immobilised ligand; 1 µM).
`FC(F)c1nc2ccccc2n1-c1nc(N2CCOCC2)nc(N2CCOCC2)n1` gave a remaining activity of 105% (enzyme activity, inhibitor; 10 µM).
`O=C(Nc1cnn(-c2csc(C(=O)NC3COC3)c2)c1)Nc1ccccc1Cl` gave a remaining activity of 110% (enzyme activity, inhibitor; 5 µM).
With `CCN(CC)c1ccc(C2=NNC(=O)CC2C)cc1[N+](=O)[O-]` (stereo not drawn) the remaining activity was 100% (enzyme activity, inhibitor; 10 µM).
The inhibition of `Cc1ccc(Nc2nccc(N(C)c3ccc4c(C)n(C)nc4c3)n2)cc1S(N)(=O)=O` is reported as -1% (enzyme activity, inhibitor; 0.3 µM).
For `CC(C)(C)c1nc(-c2cccc(NS(=O)(=O)c3c(F)cccc3F)c2F)c(-c2ccnc(N)n2)s1`, the remaining activity was 88% (enzyme activity, inhibitor, radiometric; 1 µM).
`COc1cc(Nc2cnc(C#N)c(O[C@H](C)CN(C)C)n2)ncc1-c1cnn(C)c1` gave a remaining activity of 80% (enzyme activity, inhibitor, radiometric; 10 µM).
